Assay results reported in article PMC8802302 (Journal of Medicinal Chemistry, 2021).

Columns and labels:
NUAK1 [1] = target: T1, NUAK1 (Homo sapiens, UniProt O60285); test: Eurofins kinase enzymatic radiometric assay; format: biochemical; settings: enzymatic IC50 values
T1 sequence (O60285 1-661): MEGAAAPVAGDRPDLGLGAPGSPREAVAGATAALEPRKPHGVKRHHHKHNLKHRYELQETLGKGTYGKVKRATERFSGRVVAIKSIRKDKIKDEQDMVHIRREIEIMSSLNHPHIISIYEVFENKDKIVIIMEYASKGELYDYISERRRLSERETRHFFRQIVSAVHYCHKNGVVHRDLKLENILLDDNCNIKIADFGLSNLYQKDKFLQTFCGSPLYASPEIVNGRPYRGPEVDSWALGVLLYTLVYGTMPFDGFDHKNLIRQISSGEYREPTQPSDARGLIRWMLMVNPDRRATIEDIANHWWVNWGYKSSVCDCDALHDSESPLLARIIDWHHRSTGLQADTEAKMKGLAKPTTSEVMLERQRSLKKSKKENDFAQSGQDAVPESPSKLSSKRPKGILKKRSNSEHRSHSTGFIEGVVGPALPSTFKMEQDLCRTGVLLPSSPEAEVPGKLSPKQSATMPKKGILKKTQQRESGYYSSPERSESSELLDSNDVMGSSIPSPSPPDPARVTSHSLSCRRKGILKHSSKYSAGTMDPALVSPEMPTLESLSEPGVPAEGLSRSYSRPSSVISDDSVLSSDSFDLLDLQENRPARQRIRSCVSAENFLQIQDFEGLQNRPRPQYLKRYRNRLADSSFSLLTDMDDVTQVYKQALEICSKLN
Outline: (§1)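 Both kinases of each pair (NUAK1/NUAK2; TBK1/IKKε) were tested in radiometric assays with ATP at Km. Test compounds were run as 9-point dose–response curves in duplicate. IC50 values for the two kinases were then compared as a fold difference.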

16-member kinase panel = test: Eurofins custom enzymatic kinase panel, count of kinases inhibited; format: biochemical; settings: 16-member Eurofins panel, 1 μM
Outline: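 Radiometric kinase assays were run with ATP at Km. Each test compound was tested at a single concentration of 1 μM, in duplicate, against each panel kinase, with results as percent of control. The count is the number of kinases at ≤ 10 PoC, i.e. inhibited ≥ 90%.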

[2] = system: 403 wild-type (WT) human kinases; test: DiscoverX scanMAX kinome-wide selectivity screen; format: binding; settings: 403 WT human kinases; for S10 (1 μM): Percentage of screened kinases with PoC values < 10 at 1 μM; for no. kinases with PoC < 10: DiscoverX scanMAX, 1 μM
PAMPA permeability = format: in vitro ADME; settings: PBS pH 7.4, 5 h incubation
Outline: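 DMSO stocks of test compound were diluted in PBS pH 7.4 and added to the donor side of a precoated PAMPA plate, with PBS pH 7.4 as acceptor, for 5 h. Both compartments were quantified by chemiluminescent nitrogen detection against a calibration curve, with background nitrogen corrected. Effective permeability was calculated from donor and acceptor concentrations, using measured rather than assumed solubility.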

TBK1 = target: T2, TBK1 (Homo sapiens, UniProt Q9UHD2); test: Eurofins kinase enzymatic radiometric assay; format: biochemical; settings: enzymatic IC50 values
T2 sequence (Q9UHD2 1-729): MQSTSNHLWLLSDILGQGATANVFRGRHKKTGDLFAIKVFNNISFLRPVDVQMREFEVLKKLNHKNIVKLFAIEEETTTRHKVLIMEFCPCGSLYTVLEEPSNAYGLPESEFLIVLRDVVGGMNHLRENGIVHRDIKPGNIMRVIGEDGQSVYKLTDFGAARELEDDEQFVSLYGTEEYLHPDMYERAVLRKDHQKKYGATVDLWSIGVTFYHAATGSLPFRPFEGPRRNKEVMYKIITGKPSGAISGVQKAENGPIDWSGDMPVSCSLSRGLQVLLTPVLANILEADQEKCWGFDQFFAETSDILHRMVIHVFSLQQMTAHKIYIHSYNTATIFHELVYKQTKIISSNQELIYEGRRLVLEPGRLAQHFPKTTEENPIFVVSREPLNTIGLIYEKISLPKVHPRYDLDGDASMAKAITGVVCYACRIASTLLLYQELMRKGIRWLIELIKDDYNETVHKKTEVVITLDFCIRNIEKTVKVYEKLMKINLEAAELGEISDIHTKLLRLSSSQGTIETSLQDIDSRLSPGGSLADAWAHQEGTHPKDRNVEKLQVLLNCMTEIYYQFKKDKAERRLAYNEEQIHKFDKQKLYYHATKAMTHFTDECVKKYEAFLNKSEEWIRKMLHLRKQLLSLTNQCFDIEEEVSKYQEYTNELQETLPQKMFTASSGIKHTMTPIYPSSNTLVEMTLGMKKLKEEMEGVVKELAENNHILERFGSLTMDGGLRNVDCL
Outline: as §1

LRRK2 = LRRK2 (Homo sapiens, UniProt Q5S007); test: NanoBRET assay follow-up; format: cell-based; settings: singlicate (n = 1) dose–response
MARK3 (NLuc-MARK3) = MARK3 (NLuc-MARK3) (Homo sapiens, UniProt P27448); test: NanoBRET cellular target engagement assay; format: cell-based
NUAK1 [3] = target: T1, NUAK1; test: NanoBRET assay follow-up; format: cell-based
TYK2 = TYK2 (Homo sapiens, UniProt P29597); test: NanoBRET assay follow-up; format: cell-based; settings: singlicate (n = 1) dose–response
DRAK1 (DRAK1-NLuc) = target: T3, DRAK1 (DRAK1-NLuc) (Homo sapiens, UniProt Q9UEE5); test: NanoBRET cellular target engagement assay; format: cell-based; settings: HEK293, 0.5 μM tracer K-9; n = 1 where no error, SEM n = 3
T3 sequence (Q9UEE5 1-414): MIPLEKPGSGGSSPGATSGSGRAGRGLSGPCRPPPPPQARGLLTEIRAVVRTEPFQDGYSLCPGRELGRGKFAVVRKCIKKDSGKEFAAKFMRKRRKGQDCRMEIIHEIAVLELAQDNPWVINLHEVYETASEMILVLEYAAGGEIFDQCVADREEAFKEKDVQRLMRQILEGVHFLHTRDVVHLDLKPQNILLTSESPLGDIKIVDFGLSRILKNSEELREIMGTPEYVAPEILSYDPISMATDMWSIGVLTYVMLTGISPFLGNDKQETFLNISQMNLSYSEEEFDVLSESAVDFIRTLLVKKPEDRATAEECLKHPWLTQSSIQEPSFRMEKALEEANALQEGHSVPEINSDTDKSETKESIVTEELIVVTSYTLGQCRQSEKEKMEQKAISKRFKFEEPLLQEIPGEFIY

MARK4 (NLuc-MARK4) = target: T4, MARK4 (NLuc-MARK4) (Homo sapiens, UniProt Q96L34); test: NanoBRET cellular target engagement assay; format: cell-based; settings: HEK293, 0.5 μM tracer K-5; n = 1 where no error, SEM n = 2
T4 sequence (Q96L34 1-752): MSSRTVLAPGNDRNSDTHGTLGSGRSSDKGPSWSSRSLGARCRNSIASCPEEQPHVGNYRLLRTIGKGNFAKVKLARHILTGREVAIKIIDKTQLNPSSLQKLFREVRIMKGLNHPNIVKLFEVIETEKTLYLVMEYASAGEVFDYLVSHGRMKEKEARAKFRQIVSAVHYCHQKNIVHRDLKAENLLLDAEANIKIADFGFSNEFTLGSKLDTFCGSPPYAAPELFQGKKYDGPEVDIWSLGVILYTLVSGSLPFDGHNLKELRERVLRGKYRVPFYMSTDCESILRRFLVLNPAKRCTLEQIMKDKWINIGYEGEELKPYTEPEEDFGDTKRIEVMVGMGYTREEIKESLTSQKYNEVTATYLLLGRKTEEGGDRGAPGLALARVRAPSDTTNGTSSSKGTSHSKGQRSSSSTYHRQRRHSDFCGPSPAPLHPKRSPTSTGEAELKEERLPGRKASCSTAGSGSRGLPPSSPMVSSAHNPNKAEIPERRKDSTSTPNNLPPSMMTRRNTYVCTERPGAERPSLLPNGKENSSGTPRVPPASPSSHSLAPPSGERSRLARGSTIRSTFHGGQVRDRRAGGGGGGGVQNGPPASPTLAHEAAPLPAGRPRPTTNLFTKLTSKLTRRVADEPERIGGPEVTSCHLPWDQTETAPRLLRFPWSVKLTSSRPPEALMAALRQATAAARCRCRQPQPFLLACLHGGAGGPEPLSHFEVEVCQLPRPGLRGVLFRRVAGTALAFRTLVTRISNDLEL

TBK1 (NLuc-TBK1) = target: T5, TBK1 (NLuc-TBK1) (Homo sapiens, UniProt Q9UHD2); test: NanoBRET cellular target engagement assay; format: cell-based; settings: HEK293, 0.5 μM tracer K-5; n = 1 where no error, SEM n = 3
T5 sequence (Q9UHD2 1-729): T2 sequence (Q9UHD2 1-729)
Outline: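 HEK293 cells were grown in DMEM with 10% FBS at 37 °C under 5% CO2, passaged every 72 h with trypsin and kept below confluency. Cells expressed NanoLuc fusions (DRAK1-NLuc or NLuc-TBK1). Dose–response was run per the manufacturer's protocol, with 0.5 μM tracer K-9 for DRAK1 and 0.5 μM tracer K-5 for TBK1. SEM was reported where assays were repeated.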

MYLK2 = MYLK2 (Homo sapiens, UniProt Q9H1R3); test: NanoBRET assay follow-up; format: cell-based
MYLK2, sequence (Q9H1R3 whole entry): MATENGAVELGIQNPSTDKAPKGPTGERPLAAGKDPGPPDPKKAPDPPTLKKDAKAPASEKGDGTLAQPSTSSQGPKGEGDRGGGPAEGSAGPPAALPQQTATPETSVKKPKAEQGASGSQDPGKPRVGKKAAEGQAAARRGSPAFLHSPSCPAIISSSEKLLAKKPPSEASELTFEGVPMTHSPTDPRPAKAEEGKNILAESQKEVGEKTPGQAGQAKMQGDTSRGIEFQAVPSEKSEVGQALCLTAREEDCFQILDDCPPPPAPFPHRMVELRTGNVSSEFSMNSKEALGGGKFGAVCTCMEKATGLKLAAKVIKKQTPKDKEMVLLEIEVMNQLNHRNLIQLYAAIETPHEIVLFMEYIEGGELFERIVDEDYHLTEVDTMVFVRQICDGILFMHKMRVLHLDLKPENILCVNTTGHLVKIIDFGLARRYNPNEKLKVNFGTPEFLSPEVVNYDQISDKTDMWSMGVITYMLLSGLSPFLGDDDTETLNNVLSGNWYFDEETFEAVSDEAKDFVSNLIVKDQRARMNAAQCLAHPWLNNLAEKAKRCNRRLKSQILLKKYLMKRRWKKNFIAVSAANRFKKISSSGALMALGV

MARK3 (NLuc-MARK3), sequence (P27448 whole entry): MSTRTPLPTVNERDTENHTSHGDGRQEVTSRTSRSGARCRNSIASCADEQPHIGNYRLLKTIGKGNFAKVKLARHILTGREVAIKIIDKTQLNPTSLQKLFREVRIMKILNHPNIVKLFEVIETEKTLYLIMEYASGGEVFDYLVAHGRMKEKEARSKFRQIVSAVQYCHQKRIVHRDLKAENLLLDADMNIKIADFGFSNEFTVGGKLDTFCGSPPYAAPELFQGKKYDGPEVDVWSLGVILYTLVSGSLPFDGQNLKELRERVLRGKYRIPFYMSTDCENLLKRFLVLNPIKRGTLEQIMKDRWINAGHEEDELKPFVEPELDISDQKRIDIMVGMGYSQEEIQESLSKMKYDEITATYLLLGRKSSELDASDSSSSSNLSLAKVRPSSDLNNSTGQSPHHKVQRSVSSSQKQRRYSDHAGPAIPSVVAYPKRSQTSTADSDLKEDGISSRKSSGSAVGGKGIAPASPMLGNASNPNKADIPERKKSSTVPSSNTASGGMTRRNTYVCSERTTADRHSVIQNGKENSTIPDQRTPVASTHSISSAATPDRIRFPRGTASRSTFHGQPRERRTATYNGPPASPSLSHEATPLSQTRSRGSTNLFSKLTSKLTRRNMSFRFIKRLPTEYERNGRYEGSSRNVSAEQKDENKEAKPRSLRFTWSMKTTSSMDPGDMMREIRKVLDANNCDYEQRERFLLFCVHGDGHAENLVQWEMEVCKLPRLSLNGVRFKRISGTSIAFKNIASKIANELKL
TYK2, sequence (P29597 whole entry): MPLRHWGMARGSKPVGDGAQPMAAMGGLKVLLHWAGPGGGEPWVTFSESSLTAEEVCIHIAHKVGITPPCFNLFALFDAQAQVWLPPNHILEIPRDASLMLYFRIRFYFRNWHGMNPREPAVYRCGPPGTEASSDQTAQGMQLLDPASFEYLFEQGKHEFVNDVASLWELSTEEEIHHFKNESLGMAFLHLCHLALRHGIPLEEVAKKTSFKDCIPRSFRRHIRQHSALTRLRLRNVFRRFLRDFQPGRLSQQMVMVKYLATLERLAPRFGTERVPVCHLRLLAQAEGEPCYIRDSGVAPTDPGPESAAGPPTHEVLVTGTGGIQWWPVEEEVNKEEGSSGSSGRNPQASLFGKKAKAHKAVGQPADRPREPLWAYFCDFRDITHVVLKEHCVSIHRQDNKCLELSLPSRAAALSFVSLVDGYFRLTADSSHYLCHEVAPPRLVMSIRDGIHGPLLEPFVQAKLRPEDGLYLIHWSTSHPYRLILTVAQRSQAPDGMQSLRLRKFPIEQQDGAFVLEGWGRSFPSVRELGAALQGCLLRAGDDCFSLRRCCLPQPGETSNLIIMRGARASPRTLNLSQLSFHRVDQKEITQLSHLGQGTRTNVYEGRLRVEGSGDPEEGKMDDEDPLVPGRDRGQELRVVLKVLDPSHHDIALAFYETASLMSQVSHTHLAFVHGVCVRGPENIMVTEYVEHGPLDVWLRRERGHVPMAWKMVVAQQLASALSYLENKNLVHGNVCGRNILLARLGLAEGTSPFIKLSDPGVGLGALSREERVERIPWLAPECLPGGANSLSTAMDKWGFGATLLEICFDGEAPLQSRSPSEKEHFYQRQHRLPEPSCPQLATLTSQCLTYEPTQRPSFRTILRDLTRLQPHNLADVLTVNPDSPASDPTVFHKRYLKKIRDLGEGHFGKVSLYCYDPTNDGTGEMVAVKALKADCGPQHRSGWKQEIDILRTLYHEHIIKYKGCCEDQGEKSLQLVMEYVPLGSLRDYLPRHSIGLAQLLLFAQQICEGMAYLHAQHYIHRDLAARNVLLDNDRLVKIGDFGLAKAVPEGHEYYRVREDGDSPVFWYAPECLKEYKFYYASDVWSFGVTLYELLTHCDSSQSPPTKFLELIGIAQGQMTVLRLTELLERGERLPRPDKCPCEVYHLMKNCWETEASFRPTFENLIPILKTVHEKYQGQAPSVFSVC
LRRK2, sequence (Q5S007 whole entry): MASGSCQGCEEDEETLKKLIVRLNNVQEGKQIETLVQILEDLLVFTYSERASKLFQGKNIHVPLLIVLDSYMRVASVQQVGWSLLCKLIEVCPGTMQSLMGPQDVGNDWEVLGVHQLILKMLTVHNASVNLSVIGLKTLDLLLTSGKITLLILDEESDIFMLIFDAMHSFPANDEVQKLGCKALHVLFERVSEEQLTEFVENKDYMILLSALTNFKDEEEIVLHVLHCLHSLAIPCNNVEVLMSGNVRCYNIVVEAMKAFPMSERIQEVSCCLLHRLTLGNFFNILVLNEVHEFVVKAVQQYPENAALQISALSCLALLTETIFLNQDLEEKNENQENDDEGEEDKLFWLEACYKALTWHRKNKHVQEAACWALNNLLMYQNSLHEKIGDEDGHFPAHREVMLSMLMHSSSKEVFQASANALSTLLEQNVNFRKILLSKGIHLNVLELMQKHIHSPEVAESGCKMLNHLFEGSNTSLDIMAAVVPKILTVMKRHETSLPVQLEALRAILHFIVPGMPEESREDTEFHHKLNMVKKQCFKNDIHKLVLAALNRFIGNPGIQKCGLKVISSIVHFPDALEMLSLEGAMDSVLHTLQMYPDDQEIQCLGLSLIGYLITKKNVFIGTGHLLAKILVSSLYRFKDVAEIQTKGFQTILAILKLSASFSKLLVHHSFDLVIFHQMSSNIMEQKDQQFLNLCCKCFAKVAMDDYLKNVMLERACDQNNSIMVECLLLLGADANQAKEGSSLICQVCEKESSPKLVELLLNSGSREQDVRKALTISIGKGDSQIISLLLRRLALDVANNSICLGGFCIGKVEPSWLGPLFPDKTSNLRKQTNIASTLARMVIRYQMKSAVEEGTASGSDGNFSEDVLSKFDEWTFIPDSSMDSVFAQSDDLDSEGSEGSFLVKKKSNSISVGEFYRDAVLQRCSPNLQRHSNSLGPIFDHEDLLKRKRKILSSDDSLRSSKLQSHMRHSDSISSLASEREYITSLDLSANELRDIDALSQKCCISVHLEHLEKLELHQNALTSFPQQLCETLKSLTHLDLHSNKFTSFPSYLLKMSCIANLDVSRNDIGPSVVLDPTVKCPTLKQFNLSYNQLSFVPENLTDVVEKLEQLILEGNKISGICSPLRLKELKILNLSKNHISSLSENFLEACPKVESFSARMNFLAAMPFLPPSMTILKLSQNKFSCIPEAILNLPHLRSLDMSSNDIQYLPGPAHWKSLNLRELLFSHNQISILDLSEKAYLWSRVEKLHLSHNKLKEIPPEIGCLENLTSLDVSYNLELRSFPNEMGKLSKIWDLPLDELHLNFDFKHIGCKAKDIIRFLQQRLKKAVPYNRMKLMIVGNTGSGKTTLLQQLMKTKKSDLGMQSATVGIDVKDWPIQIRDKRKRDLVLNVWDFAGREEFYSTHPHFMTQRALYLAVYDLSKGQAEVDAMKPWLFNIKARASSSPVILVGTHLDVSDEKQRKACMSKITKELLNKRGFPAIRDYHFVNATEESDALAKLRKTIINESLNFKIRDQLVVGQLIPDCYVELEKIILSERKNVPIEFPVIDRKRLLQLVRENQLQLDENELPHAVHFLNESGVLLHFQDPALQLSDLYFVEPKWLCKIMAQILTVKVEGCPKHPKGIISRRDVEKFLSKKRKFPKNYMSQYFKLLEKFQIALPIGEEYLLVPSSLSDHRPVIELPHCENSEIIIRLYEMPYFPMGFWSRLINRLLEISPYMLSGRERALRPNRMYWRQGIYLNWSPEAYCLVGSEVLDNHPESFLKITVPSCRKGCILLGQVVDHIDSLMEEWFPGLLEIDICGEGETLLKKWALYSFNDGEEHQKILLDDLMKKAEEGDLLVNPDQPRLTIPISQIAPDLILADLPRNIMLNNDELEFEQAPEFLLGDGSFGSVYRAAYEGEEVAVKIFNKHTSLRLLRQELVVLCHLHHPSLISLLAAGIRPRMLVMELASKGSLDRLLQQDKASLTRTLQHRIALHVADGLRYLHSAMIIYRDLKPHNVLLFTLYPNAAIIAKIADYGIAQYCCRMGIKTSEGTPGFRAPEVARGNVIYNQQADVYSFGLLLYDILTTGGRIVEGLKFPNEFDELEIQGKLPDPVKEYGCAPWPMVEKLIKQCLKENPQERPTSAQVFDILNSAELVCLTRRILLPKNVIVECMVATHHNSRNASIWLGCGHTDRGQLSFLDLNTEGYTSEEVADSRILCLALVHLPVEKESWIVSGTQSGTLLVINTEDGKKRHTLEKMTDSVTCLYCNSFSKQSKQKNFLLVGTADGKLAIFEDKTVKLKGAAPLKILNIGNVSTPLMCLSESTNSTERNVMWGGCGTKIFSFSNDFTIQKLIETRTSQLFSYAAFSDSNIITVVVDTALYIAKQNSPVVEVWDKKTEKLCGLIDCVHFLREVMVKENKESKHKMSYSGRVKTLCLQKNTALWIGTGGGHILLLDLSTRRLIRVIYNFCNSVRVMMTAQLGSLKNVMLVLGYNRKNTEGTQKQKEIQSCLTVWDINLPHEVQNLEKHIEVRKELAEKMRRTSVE

no. kinases ≤ 10 PoC in enzyme panel (16-member kinase panel)	Pe (permeability coefficient, PAMPA) (PAMPA permeability)	SMILES	S10 (1 μM) [2]	no. kinases with PoC < 10 [2]	other results
4	below the limit of quantitation	NS(=O)(=O)c1ccc(CNc2nc(Nc3cccc(NC(=O)N4CCCC4)c3)ncc2Br)cc1 [Compound 13, N-(3-((5-Bromo-4-((4-sulfamoylbenzyl)amino)pyrimidin-2-yl)amino)phenyl)pyrrolidine-1-carboxamide]	0.03	–	fold difference between NUAK1 and NUAK2 (NUAK1 [1]): ~3 fold
1	below the limit of quantitation	Cc1nn(CC(F)(F)F)cc1Nc1ncc(C2CC2)c(NCc2ccc(S(N)(=O)=O)cc2)n1 [Compound 5, 4-(((5-Cyclopropyl-2-((3-methyl-1-(2,2,2-trifluoroethyl)-1H-pyrazol-4-yl)amino)pyrimidin-4-yl)amino)methyl)benzenesulfonamide]	0.005	2	fold difference in potency for TBK1 and IKKε (TBK1): 8 fold
0	low permeability	Cc1nn(CC(F)(F)F)cc1Nc1ncc(C2CC2)c(NCCc2c[nH]cn2)n1 [Compound 3, N^4-(2-(1H-Imidazol-4-yl)ethyl)-5-cyclopropyl-N^2-(3-methyl-1-(2,2,2-trifluoroethyl)-1H-pyrazol-4-yl)pyrimidine-2,4-diamine]	0.005	2	LRRK2 NanoBRET IC50 (LRRK2): did not have any activity
16	–	O=C(NCCCNc1nc(Nc2cccc(NC(=O)N3CCCC3)c2)ncc1I)c1cccs1 [BX-795, reference compound]	–	–	IC50 (MARK3 (NLuc-MARK3)): 515 nM; IC50 (NUAK1 [3]): 187 nM; fold loss in potency, enzymatic to NanoBRET, NUAK1 (NUAK1 [3]; published enzymatic IC50 vs NanoBRET IC50): ~34 fold
0	below the limit of quantitation	NS(=O)(=O)c1ccc(CNc2ccnc(Nc3cccc(NC(=O)N4CCCC4)c3)n2)cc1 [Compound 16, N-(3-((4-((4-Sulfamoylbenzyl)amino)pyrimidin-2-yl)amino)phenyl)pyrrolidine-1-carboxamide]	–	1	TYK2 NanoBRET IC50 (TYK2): did not have any activity
16	–	O=C(NCCCNc1nc(Nc2cccc(NC(=O)N3CCCC3)c2)ncc1Br)C1CCC1 [Compound 18, N-(3-((5-Bromo-4-((3-(cyclobutanecarboxamido)propyl)amino)pyrimidin-2-yl)amino)phenyl)pyrrolidine-1-carboxamide]	0.223	90	DRAK1 NanoBRET IC50 (DRAK1 (DRAK1-NLuc)): submicromolar; MARK3 NanoBRET IC50 (MARK3 (NLuc-MARK3); HEK293, 0.5 μM tracer K-9, n = 1 where no error, SEM n = 2): submicromolar; MARK4 NanoBRET IC50 (MARK4 (NLuc-MARK4)): submicromolar; TBK1 NanoBRET IC50 (TBK1 (NLuc-TBK1)): submicromolar
0	–	NS(=O)(=O)c1ccc(CNc2ccnc(Nc3cccc(CN4CCOCC4)c3)n2)cc1 [Compound 19, 4-(((2-((3-(Morpholinomethyl)phenyl)amino)pyrimidin-4-yl)amino)methyl)benzenesulfonamide]	0.007	3	TYK2 NanoBRET IC50 (TYK2): did not have any activity
0	low permeability	Cc1nn(CC(F)(F)F)cc1Nc1nccc(NCCc2cnc[nH]2)n1 [Compound 15, N^4-(2-(1H-Imidazol-5-yl)ethyl)-N^2-(3-methyl-1-(2,2,2-trifluoroethyl)-1H-pyrazol-4-yl)pyrimidine-2,4-diamine]	–	0	fold loss in potency, enzymatic versus NanoBRET, MYLK2 (MYLK2): < 10 fold; MYLK2 NanoBRET IC50 (MYLK2; singlicate (n = 1) dose–response): single digit micromolar activity
